Values joined by “and” are separate entries in the source; they are usually repeats but may differ in a detail not shown here. Identical values can stand only once.
Test system: U2OS
Experiment: Multiplex assay against U2OS
Assay type: toxicity, cell-based
Conditions: human
Summary of the method: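 At seeding, live cells were stained with Hoechst33342, BioTracker Green Microtubule Cytoskeleton Dye, MitoTracker Red and Annexin V Alexa Fluor 680. After compound addition they were imaged on a CQ1 microscope at 37°C and 5% CO2, and CellPathfinder machine-learning gating sorted them into Hoechst high-intensity objects or normal cells, with normal cells further split into healthy, pyknosed or fragmented nuclei and pyknosed cells into mitotic or apoptotic. Tubulin, mitochondrial-mass and membrane-permeability phenotypes are given as per cents of cells with healthy nuclei.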

[1] = 12 h, 1 µM, compound concentration 1 uM, replicate 1
[2] = 12 h, 1 µM, compound concentration 1 uM, replicate 2
[3] = 12 h, 10 µM, compound concentration 10 uM, replicate 1
[4] = 12 h, 10 µM, compound concentration 10 uM, replicate 2
[5] = 24 h, 1 µM, compound concentration 1 uM, replicate 1
[6] = 24 h, 1 µM, compound concentration 1 uM, replicate 2
[7] = 24 h, 10 µM, compound concentration 10 uM, replicate 1
[8] = 24 h, 10 µM, compound concentration 10 uM, replicate 2
[9] = 48 h, 1 µM, compound concentration 1 uM, replicate 1
[10] = 48 h, 1 µM, compound concentration 1 uM, replicate 2
[11] = 48 h, 10 µM, compound concentration 10 uM, replicate 1
[12] = 48 h, 10 µM, compound concentration 10 uM, replicate 2

SMILES: c1cn2cc(-c3ccc4cn[nH]c4c3)nc(Nc3ccc(N4CCOCC4)cc3)c2n1 [ENTOSPLETINIB]
- Population Apoptotic (%) [1]: 32%
- Population Fragmented Nuclei (%) [1]: 13%
- Population Healthy Nuclei (%) [1]: 66%
- Population Hoechst High Intensity Objects (%) [1]: 4%
- Population Membrane Permeable-Phenotype (%) [1]: 13%
- Population Mitochondria Different-Phenotype (%) [1]: 36%
- Population Mitotic Cells (%) [1]: 67%
- Population Normal (%) [1]: 95%
- Population Pyknosed Nuclei (%) [1]: 20%
- Population Tubulin-Different-Phenotype (%) [1]: 41%
- Total Cell Count [1]: 172
- Population Apoptotic (%) [2]: 40%
- Population Fragmented Nuclei (%) [2]: 16%
- Population Healthy Nuclei (%) [2]: 73%
- Population Hoechst High Intensity Objects (%) [2]: 5%
- Population Membrane Permeable-Phenotype (%) [2]: 10%
- Population Mitochondria Different-Phenotype (%) [2]: 23%
- Population Mitotic Cells (%) [2]: 60%
- Population Normal (%) [2]: 94%
- Population Pyknosed Nuclei (%) [2]: 9%
- Population Tubulin-Different-Phenotype (%) [2]: 25%
- Total Cell Count [2]: 59
- Population Apoptotic (%) [3]: 76%
- Population Fragmented Nuclei (%) [3]: 37%
- Population Healthy Nuclei (%) [3]: 7%
- Population Membrane Permeable-Phenotype (%) [3]: 12%
- Population Mitochondria Different-Phenotype (%) [3]: 61%
- Population Mitotic Cells (%) [3]: 23%
- Population Pyknosed Nuclei (%) [3]: 55%
- Population Tubulin-Different-Phenotype (%) [3]: 73%
- Total Cell Count [3]: 161
- Population Apoptotic (%) [4]: 92%
- Population Fragmented Nuclei (%) [4]: 30%
- Population Healthy Nuclei (%) [4]: 2%
- Population Hoechst High Intensity Objects (%) [4]: 25%
- Population Membrane Permeable-Phenotype (%) [4]: 21%
- Population Mitochondria Different-Phenotype (%) [4]: 82%
- Population Mitotic Cells (%) [4]: 7%
- Population Normal (%) [4]: 74%
- Population Pyknosed Nuclei (%) [4]: 67%
- Population Tubulin-Different-Phenotype (%) [4]: 78%
- Total Cell Count [4]: 56
- Population Apoptotic (%) [5]: 37%
- Population Fragmented Nuclei (%) [5]: 12%
- Population Healthy Nuclei (%) [5]: 70%
- Population Membrane Permeable-Phenotype (%) [5]: 4%
- Population Mitochondria Different-Phenotype (%) [5]: 33%
- Population Mitotic Cells (%) [5]: 62%
- Population Pyknosed Nuclei (%) [5]: 16%
- Population Tubulin-Different-Phenotype (%) [5]: 24%
- Total Cell Count [5]: 182
- Population Apoptotic (%) [6]: 14%
- Population Fragmented Nuclei (%) [6]: 14%
- Population Healthy Nuclei (%) [6]: 74%
- Population Hoechst High Intensity Objects (%) [6]: 4%
- Population Membrane Permeable-Phenotype (%) [6]: 17%
- Population Mitochondria Different-Phenotype (%) [6]: 15%
- Population Mitotic Cells (%) [6]: 85%
- Population Normal (%) [6]: 95%
- Population Pyknosed Nuclei (%) [6]: 11%
- Population Tubulin-Different-Phenotype (%) [6]: 21%
- Total Cell Count [6]: 78
- Population Apoptotic (%) [7]: 70%
- Population Fragmented Nuclei (%) [7]: 35%
- Population Healthy Nuclei (%) [7]: 6%
- Population Hoechst High Intensity Objects (%) [7]: 23%
- Population Membrane Permeable-Phenotype (%) [7]: 7%
- Population Mitochondria Different-Phenotype (%) [7]: 49%
- Population Mitotic Cells (%) [7]: 29%
- Population Normal (%) [7]: 76%
- Population Pyknosed Nuclei (%) [7]: 57%
- Population Tubulin-Different-Phenotype (%) [7]: 53%
- Total Cell Count [7]: 186
- Population Apoptotic (%) [8]: 89%
- Population Fragmented Nuclei (%) [8]: 33%
- Population Healthy Nuclei (%) [8]: 2%
- Population Hoechst High Intensity Objects (%) [8]: 26%
- Population Membrane Permeable-Phenotype (%) [8]: 8%
- Population Mitochondria Different-Phenotype (%) [8]: 36%
- Population Mitotic Cells (%) [8]: 10%
- Population Normal (%) [8]: 73%
- Population Pyknosed Nuclei (%) [8]: 64%
- Population Tubulin-Different-Phenotype (%) [8]: 20%
- Total Cell Count [8]: 65
- Population Apoptotic (%) [9]: 46%
- Population Fragmented Nuclei (%) [9]: 9%
- Population Membrane Permeable-Phenotype (%) [9]: 4%
- Population Mitochondria Different-Phenotype (%) [9]: 14%
- Population Mitotic Cells (%) [9]: 53%
- Population Pyknosed Nuclei (%) [9]: 12%
- Population Tubulin-Different-Phenotype (%) [9]: 13%
- Total Cell Count [9]: 206
- Population Apoptotic (%) [10]: 37%
- Population Fragmented Nuclei (%) [10]: 11%
- Population Healthy Nuclei (%) [10]: 77%
- Population Hoechst High Intensity Objects (%) [10]: 3%
- Population Membrane Permeable-Phenotype (%) [10]: 22%
- Population Mitochondria Different-Phenotype (%) [10]: 20%
- Population Mitotic Cells (%) [10]: 62%
- Population Normal (%) [10]: 96%
- Population Pyknosed Nuclei (%) [10]: 10%
- Population Tubulin-Different-Phenotype (%) [10]: 22%
- Total Cell Count [10]: 111
- Population Apoptotic (%) [11]: 59%
- Population Fragmented Nuclei (%) [11]: 33%
- Population Healthy Nuclei (%) [11]: 7%
- Population Hoechst High Intensity Objects (%) [11]: 29%
- Population Membrane Permeable-Phenotype (%) [11]: 7%
- Population Mitochondria Different-Phenotype (%) [11]: 21%
- Population Mitotic Cells (%) [11]: 40%
- Population Normal (%) [11]: 70%
- Population Pyknosed Nuclei (%) [11]: 58%
- Population Tubulin-Different-Phenotype (%) [11]: 16%
- Total Cell Count [11]: 232
- Population Apoptotic (%) [12]: 82%
- Population Fragmented Nuclei (%) [12]: 34%
- Population Healthy Nuclei (%) [12]: 2%
- Population Hoechst High Intensity Objects (%) [12]: 28%
- Population Membrane Permeable-Phenotype (%) [12]: 20%
- Population Mitochondria Different-Phenotype (%) [12]: 30%
- Population Mitotic Cells (%) [12]: 17%
- Population Normal (%) [12]: 71%
- Population Pyknosed Nuclei (%) [12]: 63%
- Population Tubulin-Different-Phenotype (%) [12]: 20%
- Total Cell Count [12]: 79

SMILES: CN1C(=O)c2sccc2N(C)c2nc(Nc3ccc(S(N)(=O)=O)cc3)ncc21
- Population Apoptotic (%) [3]: 30% and 31%
- Population Fragmented Nuclei (%) [3]: 5% and 4%
- Population Healthy Nuclei (%) [3]: 88% and 84%
- Population Hoechst High Intensity Objects (%) [3]: 1%
- Population Membrane Permeable-Phenotype (%) [3]: 14% and 7%
- Population Mitochondria Different-Phenotype (%) [3]: 17% and 22%
- Population Mitotic Cells (%) [3]: 70% and 68%
- Population Normal (%) [3]: 98%
- Population Pyknosed Nuclei (%) [3]: 5% and 10%
- Population Tubulin-Different-Phenotype (%) [3]: 15% and 31%
- Total Cell Count [3]: 144 and 172
- Population Fragmented Nuclei (%) [4]: 6% and 13%
- Population Healthy Nuclei (%) [4]: 83% and 78%
- Population Hoechst High Intensity Objects (%) [4]: 8% and 19%
- Population Membrane Permeable-Phenotype (%) [4]: 19% and 8%
- Population Mitochondria Different-Phenotype (%) [4]: 36% and 35%
- Population Mitotic Cells (%) [4]: 90% and 66%
- Population Normal (%) [4]: 91% and 80%
- Population Pyknosed Nuclei (%) [4]: 9% and 7%
- Population Tubulin-Different-Phenotype (%) [4]: 18% and 21%
- Total Cell Count [4]: 94 and 98
- Population Apoptotic (%) [7]: 28% and 42%
- Population Fragmented Nuclei (%) [7]: 4% and 6%
- Population Healthy Nuclei (%) [7]: 92% and 84%
- Population Hoechst High Intensity Objects (%) [7]: 0% and 1%
- Population Membrane Permeable-Phenotype (%) [7]: 7% and 6%
- Population Mitochondria Different-Phenotype (%) [7]: 15% and 44%
- Population Mitotic Cells (%) [7]: 71% and 57%
- Population Normal (%) [7]: 99% and 98%
- Population Pyknosed Nuclei (%) [7]: 2% and 9%
- Population Tubulin-Different-Phenotype (%) [7]: 42%
- Total Cell Count [7]: 142 and 237
- Population Fragmented Nuclei (%) [8]: 9% and 12%
- Population Healthy Nuclei (%) [8]: 80%
- Population Hoechst High Intensity Objects (%) [8]: 8% and 12%
- Population Membrane Permeable-Phenotype (%) [8]: 11%
- Population Mitochondria Different-Phenotype (%) [8]: 57% and 27%
- Population Mitotic Cells (%) [8]: 63% and 100%
- Population Normal (%) [8]: 91% and 87%
- Population Pyknosed Nuclei (%) [8]: 10% and 3%
- Population Tubulin-Different-Phenotype (%) [8]: 17% and 40%
- Total Cell Count [8]: 112 and 90

From ChEMBL document CHEMBL4689842, “EUbOPEN Chemogenomics Library wave 1” (2021)
